ChEMBL document CHEMBL4382237, “Design, Synthesis, and Biological Evaluation of 2-Nitroimidazopyrazin-one/-es with Antitubercular and Antiparasitic Activity” (J Med Chem, 2018)
Values after ≈ are worked out from the molar mass of the structure shown.

Assays:
[1] = tested on: Trypanosoma brucei brucei; assay: Antiparasitic activity against bloodstream form of Trypanosoma brucei brucei strain 427 after 48 hrs by resazurin dye-based assay; assay type: functional, organism-based; details: strain 427, 48 h
[2] = tested on: Mycobacterium tuberculosis; assay: Antibacterial activity against non-replicating Mycobacterium tuberculosis H37Rv after 5 days under hypoxic condition by resazurin dye-based fluorescence assay; assay type: functional; details: 120 h
Summary of the method: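 Same H37Rv inoculum (OD600 0.001, ~2 x 10^4 CFU/mL) in 7H9S with serially diluted compound. Plates held 5 days at 0.1% oxygen, then resazurin plus Tween-80 added.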

Entamoeba histolytica = assay: Antiparasitic activity against Entamoeba histolytica HM-1:IMSS trophozoites after 24 to 48 hrs by CellTiter-Glo luminescent cell viability assay; assay type: functional, organism-based
Summary of the method: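 Axenic trophozoites were kept in TYI-S-33 with penicillin (100 U/mL) and streptomycin (100 µg/mL) and harvested in log phase. 5000 parasites per well were exposed to a final 8-point two-fold series of 0.39–50 µM, from 10 mM DMSO stocks. Plates were incubated 24–48 h at 37 °C under anaerobic conditions. ATP luminescence viability was read in triplicate. Percent inhibition is given at the highest concentration tested.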

HepG2 = assay: Cytotoxicity against human HepG2 cells after 24 hrs by resazurin dye-based fluorescence assay; assay type: cell-based; details: hepg2, 24 h
Summary of the method: (§1)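 HEK293 (3000/well) and HepG2 (5000/well) were grown 24 h in DMEM with 10% FBS at 37 °C, 5% CO2. Cells were then exposed 24 h to a dilution series up to 100 µM (0.5% DMSO). 5 µM resazurin was added for 2 h, read at ex 560/em 590. 1% Triton X-100 served as lysis control. CC50 was derived from the curves.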

[3] = tested on: Mycobacterium tuberculosis; assay: Antibacterial activity against Mycobacterium tuberculosis H37Rv after 5 days under normoxic condition by resazurin dye-based fluorescence assay; assay type: functional, organism-based
Summary of the method: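 H37Rv grown in 7H9/ADC/glycerol/Tyloxapol to mid-exponential phase, diluted to OD600 0.001 (~2 x 10^4 CFU/mL) in 7H9S with serially diluted compound. Incubated 5 days at 37 °C, then resazurin and Tween-80 added. Fluorescence (ex 530/em 590 nm) read after 24 h, normalised to no-drug and no-bacteria wells.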

HEK293 = assay: Cytotoxicity against HEK293 cells after 24 hrs by resazurin dye-based fluorescence assay; assay type: cell-based; details: human, hek293, 24 h; summary of the method: as §1
Giardia intestinalis = assay: Antiparasitic activity against Giardia lamblia WB trophozoites after 24 to 48 hrs by CellTiter-Glo luminescent cell viability assay; details: Giardia duodenalis
Klebsiella pneumoniae = assay: Antibacterial activity against Klebsiella pneumoniae 700603 by broth microdilution assay; assay type: functional
Summary of the method: (§2)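 Broth microdilution run essentially per an earlier report. MIC taken as the lowest concentration with no visible growth. Replicates typically agreed within one 2-fold dilution. The median MIC is reported, with a range where the median fell between two tested concentrations.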

Acinetobacter baumannii = assay: Antibacterial activity against Acinetobacter baumannii ATCC 19606 by broth microdilution assay; assay type: functional; details: ATCC 19606 = CIP 70.34 = JCM 6841; summary of the method: as §2
Escherichia coli = assay: Antibacterial activity against Escherichia coli ATCC 25922 by broth microdilution assay; assay type: functional; summary of the method: as §2
Pseudomonas aeruginosa = assay: Antibacterial activity against Pseudomonas aeruginosa ATCC 27853 by broth microdilution assay; assay type: functional; summary of the method: as §2
Cryptococcus neoformans = assay: Antifungal activity against Cryptococcus neoformans H99 ATCC […] broth microdilution assay; assay type: functional; details: var. grubii H99 ATCC 208821; summary of the method: as §2
Staphylococcus aureus = assay: Antibacterial activity against methicillin-resistant Staphylococcus aureus ATCC […] by broth microdilution assay; assay type: functional
Candida albicans = assay: Antifungal activity against Candida albicans ATCC 90028 by broth microdilution assay; assay type: functional; summary of the method: as §2
[4] = Metabolic stability in human plasma assessed as parent compound remaining at 3 uM after 2 hrs by LC-MS/MS analysis
[5] = Metabolic stability in CD-1 mouse liver microsomes assessed as parent compound remaining at 3 uM after 2 hrs by LC-MS/MS analysis
[6] = Metabolic stability in CD-1 mouse plasma assessed as parent compound remaining at 3 uM after 2 hrs by LC-MS/MS analysis
[7] = Metabolic stability in human liver microsomes assessed as parent compound remaining at 3 uM after 2 hrs by LC-MS/MS analysis

SMILES	IC50 ([1]; read-out: IC50) [µM]	IC50 ([1]; read-out: pIC50 (converted)) [µM]	MIC [2] [µg/mL]	CC50 (HepG2) [µM]	MIC [3] [µg/mL]	CC50 (HEK293) [µM]	IC50 (Giardia intestinalis) [µM]	IC50 (Giardia intestinalis; read-out: pIC50 (converted)) [µM]	MIC (Klebsiella pneumoniae) [µg/mL]	MIC (Acinetobacter baumannii) [µg/mL]	MIC (Escherichia coli) [µg/mL]	MIC (Pseudomonas aeruginosa) [µg/mL]	MIC (Cryptococcus neoformans) [µg/mL]	MIC (Staphylococcus aureus) [µg/mL]	MIC (Candida albicans) [µg/mL]	further results
Cc1c(C)n2cc([N+](=O)[O-])nc2c(=O)n1Cc1cccc(OC(F)(F)F)c1	0.4	0.398	16 to 32 (≈ 41.9 to 83.7 µM)	26 to 80	1 (≈ 2.62 µM)	50.6 to 74.5	1.7	1.58	–	–	–	–	–	–	–	IC50 (Entamoeba histolytica; read-out: IC50): 15 µM; IC50 (Entamoeba histolytica; read-out: pIC50 (converted)): 15.8 µM
O=c1c2nc([N+](=O)[O-])cn2ccn1CCN1CCOCC1	–	–	> 32	> 100	>32	> 100	–	–	> 32	> 32	> 32	> 32	> 32	> 32	> 32	–
CC1CC(OC(=O)C(O)c2ccccc2)CC(C)(C)N1C (stereo not drawn) [EUCATROPINE]	–	–	–	–	–	–	–	–	–	–	–	–	–	–	–	Stability [4]: 21%
O=[N+]([O-])c1cn2ccnc(OCCc3ccc(OC(F)(F)F)cc3)c2n1	–	–	> 32	> 100	>32	> 100	5.2	5.01	> 32	> 32	> 32	> 32	> 32	> 32	> 32	IC50 (Entamoeba histolytica; read-out: IC50): 7.8 µM
O=c1c2nc([N+](=O)[O-])cn2cc(-c2ccccc2)n1CCO	–	–	> 32	> 75	–	> 75	38	39.8	–	–	–	–	–	–	–	IC50 (Entamoeba histolytica; read-out: IC50): > 50 µM; IC50 (Entamoeba histolytica; read-out: pIC50 (converted)): > 50.1 µM
Cc1nc(OCc2ccc(OC(F)(F)F)cc2)c2nc([N+](=O)[O-])cn2c1C	10	10	> 32	–	>32	–	8.6	7.94	–	–	–	–	–	–	–	Stability [5]: < 0.5%; Stability [6]: > 99%; IC50 (Entamoeba histolytica; read-out: IC50): 17 µM; IC50 (Entamoeba histolytica; read-out: pIC50 (converted)): 15.8 µM; Stability [4]: > 99%; Stability [7]: 44%
O=c1c2nc([N+](=O)[O-])cn2ccn1Cc1ccc(F)cc1F	> 40	> 39.8	> 32	> 100	16 to 32	> 100	> 50	> 50.1	> 32	> 32	> 32	> 32	> 32	> 32	> 32	–
O=c1c2nc([N+](=O)[O-])cn2ccn1Cc1ccccc1OC(F)(F)F	6	6.31	8 (≈ 22.6 µM)	> 100	1 (≈ 2.82 µM)	> 100	8.2	7.94	> 32	> 32	> 32	> 32	> 32	> 32	> 32	Stability [5]: > 99%; Stability [7]: > 99%
O=C(Cn1ccn2cc([N+](=O)[O-])nc2c1=O)N1CCOCC1	4.1	3.98	> 32	> 100	>32	> 100	> 50	> 50.1	> 32	> 32	> 32	> 32	> 32	> 32	> 32	–
O=c1c2nc([N+](=O)[O-])cn2ccn1C1CCCCC1	1.4	1.26	> 32	–	>32	–	5.2	5.01	> 32	> 32	> 32	> 32	> 32	> 32	> 32	–
O=[N+]([O-])c1cn2ccnc(OCc3ccccc3OC(F)(F)F)c2n1	> 40	> 39.8	> 32	> 100	>32	> 100	12	12.6	> 32	> 32	> 32	> 32	> 32	> 32	> 32	Stability [5]: < 0.5%; Stability [7]: 51%
NC(=O)Cn1ccn2cc([N+](=O)[O-])nc2c1=O	> 40	> 39.8	> 32	> 100	>32	> 100	> 50	> 50.1	> 32	> 32	> 32	> 32	> 32	> 32	> 32	–
O=c1c2nc([N+](=O)[O-])cn2ccn1CCO	–	–	–	–	–	–	> 50	> 50.1	> 32	> 32	> 32	> 32	> 32	> 32	> 32	–
CC(=O)OCCn1ccn2cc([N+](=O)[O-])nc2c1=O	–	–	–	–	–	–	–	–	> 32	> 32	> 32	> 32	> 32	> 32	> 32	–
